Assay [1] has as its target Activin receptor type-2B (Homo sapiens) (UniProt Q13705). Description: Inhibition of T7 bacteriophage fused human ACVR2B at 10 uM by KINOMEscan analysis relative to control.
Assay [2] has as its target Cyclin-dependent kinase 11B (Homo sapiens) (UniProt P21127). Description: Inhibition of T7 bacteriophage fused human CDC2L1 at 10 uM by KINOMEscan analysis relative to control.
Assay [3] concerns the target Receptor-interacting serine/threonine-protein kinase 2 (Homo sapiens) (UniProt O43353). Description: Inhibition of T7 bacteriophage fused human RIPK2 at 10 uM by KINOMEscan analysis relative to control.
In assay [4] the target is Tyrosine-protein kinase Lyn (Homo sapiens) (UniProt P07948). As to the kind of experiment: Inhibition of T7 bacteriophage fused human LYN at 10 uM by KINOMEscan analysis relative to control.
Chain of Tyrosine-protein kinase Lyn (Homo sapiens) (P07948 2-512 limits assumed): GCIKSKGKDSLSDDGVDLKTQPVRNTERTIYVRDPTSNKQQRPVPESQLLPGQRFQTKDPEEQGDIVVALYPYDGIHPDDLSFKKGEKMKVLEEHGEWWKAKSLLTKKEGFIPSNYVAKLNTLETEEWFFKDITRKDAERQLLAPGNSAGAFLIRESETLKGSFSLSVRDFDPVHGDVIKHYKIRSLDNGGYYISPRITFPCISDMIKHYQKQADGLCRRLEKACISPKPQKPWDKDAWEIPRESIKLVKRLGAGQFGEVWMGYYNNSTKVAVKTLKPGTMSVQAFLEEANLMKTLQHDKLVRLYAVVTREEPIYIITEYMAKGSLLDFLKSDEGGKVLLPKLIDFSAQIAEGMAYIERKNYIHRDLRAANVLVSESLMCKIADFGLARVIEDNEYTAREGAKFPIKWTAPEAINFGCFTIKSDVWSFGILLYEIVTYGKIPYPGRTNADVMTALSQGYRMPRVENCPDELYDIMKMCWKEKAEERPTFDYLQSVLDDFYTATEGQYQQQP
For assay [5], the target named is Serine/threonine-protein kinase PRP4 homolog (Homo sapiens) (UniProt Q13523). As to the kind of experiment: Inhibition of T7 bacteriophage fused human PRP4 at 10 uM by KINOMEscan analysis relative to control.
Chain of Serine/threonine-protein kinase PRP4 homolog (Homo sapiens) (Q13523 whole entry, the tested form may be a part): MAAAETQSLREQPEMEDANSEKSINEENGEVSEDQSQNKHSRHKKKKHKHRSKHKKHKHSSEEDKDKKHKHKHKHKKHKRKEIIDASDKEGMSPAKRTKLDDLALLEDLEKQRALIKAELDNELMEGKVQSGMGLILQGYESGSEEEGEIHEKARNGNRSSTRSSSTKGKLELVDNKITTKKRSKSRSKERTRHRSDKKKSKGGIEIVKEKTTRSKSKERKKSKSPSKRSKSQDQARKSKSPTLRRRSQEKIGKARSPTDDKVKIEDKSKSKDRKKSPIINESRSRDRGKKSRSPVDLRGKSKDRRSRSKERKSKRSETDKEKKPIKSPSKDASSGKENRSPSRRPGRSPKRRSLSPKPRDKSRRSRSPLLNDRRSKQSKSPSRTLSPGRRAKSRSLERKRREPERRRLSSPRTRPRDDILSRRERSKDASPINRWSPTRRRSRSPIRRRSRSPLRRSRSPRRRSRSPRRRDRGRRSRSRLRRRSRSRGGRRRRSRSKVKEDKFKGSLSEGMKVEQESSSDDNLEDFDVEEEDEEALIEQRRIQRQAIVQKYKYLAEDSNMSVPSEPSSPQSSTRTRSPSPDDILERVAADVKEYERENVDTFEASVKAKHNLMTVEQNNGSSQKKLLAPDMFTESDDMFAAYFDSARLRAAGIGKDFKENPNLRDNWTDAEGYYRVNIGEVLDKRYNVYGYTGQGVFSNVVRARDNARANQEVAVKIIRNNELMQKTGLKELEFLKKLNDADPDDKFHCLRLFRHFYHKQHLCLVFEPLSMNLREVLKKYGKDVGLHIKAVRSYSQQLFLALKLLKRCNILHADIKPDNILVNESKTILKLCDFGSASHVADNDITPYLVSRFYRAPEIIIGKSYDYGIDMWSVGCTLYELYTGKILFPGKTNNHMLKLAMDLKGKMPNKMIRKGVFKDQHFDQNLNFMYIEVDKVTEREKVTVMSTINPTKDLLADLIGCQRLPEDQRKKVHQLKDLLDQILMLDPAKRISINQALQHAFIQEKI
For assay [6], the target named is Ephrin type-B receptor 6 (Homo sapiens) (UniProt O15197). Description: Inhibition of T7 bacteriophage fused human EPHB6 at 10 uM by KINOMEscan analysis relative to control.
In assay [7] the target is Mitogen-activated protein kinase 15 (Homo sapiens) (UniProt Q8TD08). As to the kind of experiment: Inhibition of T7 bacteriophage fused human ERK8 at 10 uM by KINOMEscan analysis relative to control.
Assay [8] addresses Dual specificity protein kinase CLK3 (Homo sapiens) (UniProt P49761). Description: Inhibition of T7 bacteriophage fused human CLK3 at 10 uM by KINOMEscan analysis relative to control.
The test system of assay [9] is Tyrosine-protein kinase ABL1 (Homo sapiens), P00519 [F317I]. Description: Inhibition of T7 bacteriophage fused human phosphorylated ABL1 F317I mutant at 10 uM by KINOMEscan analysis relative to control.
The target of assay [10] is Leukocyte tyrosine kinase receptor (Homo sapiens) (UniProt P29376). Description: Inhibition of T7 bacteriophage fused human LTK at 10 uM by KINOMEscan analysis relative to control; values are per cent of control.
The target in assay [11] is Cyclin-dependent kinase 18 (Homo sapiens) (UniProt Q07002). As to the kind of experiment: Inhibition of T7 bacteriophage fused human PCTK3 at 10 uM by KINOMEscan analysis relative to control.
Assay [12] deals with Receptor tyrosine-protein kinase erbB-3 (Homo sapiens) (UniProt P21860). As to the kind of experiment: Inhibition of T7 bacteriophage fused human ERBB3 at 10 uM by KINOMEscan analysis relative to control.
The target of assay [13] is Casein kinase I isoform gamma-2 (Homo sapiens) (UniProt P78368). Description: Inhibition of T7 bacteriophage fused human CSNK1G2 at 10 uM by KINOMEscan analysis relative to control.
Assay [14] has as its target Serine/threonine-protein kinase NIM1 (Homo sapiens) (UniProt Q8IY84). Description: Inhibition of T7 bacteriophage fused human NIM1 at 10 uM by KINOMEscan analysis relative to control.
For assay [15], the target named is Ephrin type-A receptor 1 (Homo sapiens) (UniProt P21709). Description: Inhibition of T7 bacteriophage fused human EPHA1 at 10 uM by KINOMEscan analysis relative to control.
For assay [16], the target named is Calcium/calmodulin-dependent protein kinase type II subunit beta (Homo sapiens) (UniProt Q13554). Description: Inhibition of T7 bacteriophage fused human CAMK2B at 10 uM by KINOMEscan analysis relative to control.
The target in assay [17] is cGMP-dependent protein kinase 2 (Homo sapiens) (UniProt Q13237). Description: Inhibition of T7 bacteriophage fused human PRKG2 at 10 uM by KINOMEscan analysis relative to control.
Assay [18] deals with Phosphatidylinositol 4-phosphate 5-kinase type-1 alpha (Homo sapiens) (UniProt Q99755). Description: Inhibition of T7 bacteriophage fused human PIP5K1A at 10 uM by KINOMEscan analysis relative to control.
In assay [19] the target is Rhodopsin kinase GRK7 (Homo sapiens) (UniProt Q8WTQ7). As to the kind of experiment: Inhibition of T7 bacteriophage fused human GRK7 at 10 uM by KINOMEscan analysis relative to control.
Assay [20] deals with Serine/threonine-protein kinase 17A (Homo sapiens) (UniProt Q9UEE5). As to the kind of experiment: Inhibition of T7 bacteriophage fused human DRAK1 at 10 uM by KINOMEscan analysis relative to control.
Assay [21] has as its target MAP kinase-activated protein kinase 2 (Homo sapiens) (UniProt P49137). Description: Inhibition of T7 bacteriophage fused human MAPKAPK2 at 10 uM by KINOMEscan analysis relative to control.
Assay [22] has as its target Cyclin-dependent kinase 5 (Homo sapiens) (UniProt Q00535). As to the kind of experiment: Inhibition of T7 bacteriophage fused human CDK5 at 10 uM by KINOMEscan analysis relative to control.
For assay [23], the target named is Ribosomal protein S6 kinase alpha-5 (Homo sapiens) (UniProt O75582). Description: Inhibition of T7 bacteriophage fused human C-terminal RPS6KA5 Kinase domain-2 at 10 uM by KINOMEscan analysis relative to control.
Assay [24] has as its target Casein kinase I isoform delta (Homo sapiens) (UniProt P48730). As to the kind of experiment: Inhibition of T7 bacteriophage fused human CSNK1D at 10 uM by KINOMEscan analysis relative to control; values are per cent of control.
For assay [25], the target named is Muscle, skeletal receptor tyrosine-protein kinase (Homo sapiens) (UniProt O15146). Description: Inhibition of T7 bacteriophage fused human MUSK at 10 uM by KINOMEscan analysis relative to control; values are per cent of control.
Assay [26] concerns Leucine-rich repeat serine/threonine-protein kinase 2 (Homo sapiens), Q5S007 [A2016T]. Description: Inhibition of drug-resistant GFP-tagged LRRK2 A2016T mutant phosphorylation at Ser910 residue (unknown origin) transfected in HEK293 cells upto 3 uM incubated for 90 mins by immunoblot analysis. The class given is cell-based. In short, it runs like this:
(§1)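 HEK293 cells stably expressing GFP-LRRK2 variants, grown in DMEM with 10% FBS, 2 mM glutamine and penicillin/streptomycin. Compound added from DMSO stock (final DMSO ≤1%) at increasing concentrations for 90 min, DMSO control. Cells were PBS-washed and lysed in Triton X-100 lysis buffer. Lysates were run on 8% SDS-PAGE and immunoblotted with rabbit monoclonals against pSer910, pSer935 and total LRRK2.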

For assay [27], the target named is Leucine-rich repeat serine/threonine-protein kinase 2 (Homo sapiens) (UniProt Q5S007). Description: Inhibition of LRRK2 phosphorylation at Ser910 residue in EBV immortalized human derived lymphoblastoid cells at 0.01 to 3 uM incubated for 90 mins by immunoblot analysis. Type of assay: cell-based. Conditions: Lymphoblastoid cell, dose 0.01-3 µM.
Chain of Leucine-rich repeat serine/threonine-protein kinase 2 (Homo sapiens) (Q5S007 whole entry): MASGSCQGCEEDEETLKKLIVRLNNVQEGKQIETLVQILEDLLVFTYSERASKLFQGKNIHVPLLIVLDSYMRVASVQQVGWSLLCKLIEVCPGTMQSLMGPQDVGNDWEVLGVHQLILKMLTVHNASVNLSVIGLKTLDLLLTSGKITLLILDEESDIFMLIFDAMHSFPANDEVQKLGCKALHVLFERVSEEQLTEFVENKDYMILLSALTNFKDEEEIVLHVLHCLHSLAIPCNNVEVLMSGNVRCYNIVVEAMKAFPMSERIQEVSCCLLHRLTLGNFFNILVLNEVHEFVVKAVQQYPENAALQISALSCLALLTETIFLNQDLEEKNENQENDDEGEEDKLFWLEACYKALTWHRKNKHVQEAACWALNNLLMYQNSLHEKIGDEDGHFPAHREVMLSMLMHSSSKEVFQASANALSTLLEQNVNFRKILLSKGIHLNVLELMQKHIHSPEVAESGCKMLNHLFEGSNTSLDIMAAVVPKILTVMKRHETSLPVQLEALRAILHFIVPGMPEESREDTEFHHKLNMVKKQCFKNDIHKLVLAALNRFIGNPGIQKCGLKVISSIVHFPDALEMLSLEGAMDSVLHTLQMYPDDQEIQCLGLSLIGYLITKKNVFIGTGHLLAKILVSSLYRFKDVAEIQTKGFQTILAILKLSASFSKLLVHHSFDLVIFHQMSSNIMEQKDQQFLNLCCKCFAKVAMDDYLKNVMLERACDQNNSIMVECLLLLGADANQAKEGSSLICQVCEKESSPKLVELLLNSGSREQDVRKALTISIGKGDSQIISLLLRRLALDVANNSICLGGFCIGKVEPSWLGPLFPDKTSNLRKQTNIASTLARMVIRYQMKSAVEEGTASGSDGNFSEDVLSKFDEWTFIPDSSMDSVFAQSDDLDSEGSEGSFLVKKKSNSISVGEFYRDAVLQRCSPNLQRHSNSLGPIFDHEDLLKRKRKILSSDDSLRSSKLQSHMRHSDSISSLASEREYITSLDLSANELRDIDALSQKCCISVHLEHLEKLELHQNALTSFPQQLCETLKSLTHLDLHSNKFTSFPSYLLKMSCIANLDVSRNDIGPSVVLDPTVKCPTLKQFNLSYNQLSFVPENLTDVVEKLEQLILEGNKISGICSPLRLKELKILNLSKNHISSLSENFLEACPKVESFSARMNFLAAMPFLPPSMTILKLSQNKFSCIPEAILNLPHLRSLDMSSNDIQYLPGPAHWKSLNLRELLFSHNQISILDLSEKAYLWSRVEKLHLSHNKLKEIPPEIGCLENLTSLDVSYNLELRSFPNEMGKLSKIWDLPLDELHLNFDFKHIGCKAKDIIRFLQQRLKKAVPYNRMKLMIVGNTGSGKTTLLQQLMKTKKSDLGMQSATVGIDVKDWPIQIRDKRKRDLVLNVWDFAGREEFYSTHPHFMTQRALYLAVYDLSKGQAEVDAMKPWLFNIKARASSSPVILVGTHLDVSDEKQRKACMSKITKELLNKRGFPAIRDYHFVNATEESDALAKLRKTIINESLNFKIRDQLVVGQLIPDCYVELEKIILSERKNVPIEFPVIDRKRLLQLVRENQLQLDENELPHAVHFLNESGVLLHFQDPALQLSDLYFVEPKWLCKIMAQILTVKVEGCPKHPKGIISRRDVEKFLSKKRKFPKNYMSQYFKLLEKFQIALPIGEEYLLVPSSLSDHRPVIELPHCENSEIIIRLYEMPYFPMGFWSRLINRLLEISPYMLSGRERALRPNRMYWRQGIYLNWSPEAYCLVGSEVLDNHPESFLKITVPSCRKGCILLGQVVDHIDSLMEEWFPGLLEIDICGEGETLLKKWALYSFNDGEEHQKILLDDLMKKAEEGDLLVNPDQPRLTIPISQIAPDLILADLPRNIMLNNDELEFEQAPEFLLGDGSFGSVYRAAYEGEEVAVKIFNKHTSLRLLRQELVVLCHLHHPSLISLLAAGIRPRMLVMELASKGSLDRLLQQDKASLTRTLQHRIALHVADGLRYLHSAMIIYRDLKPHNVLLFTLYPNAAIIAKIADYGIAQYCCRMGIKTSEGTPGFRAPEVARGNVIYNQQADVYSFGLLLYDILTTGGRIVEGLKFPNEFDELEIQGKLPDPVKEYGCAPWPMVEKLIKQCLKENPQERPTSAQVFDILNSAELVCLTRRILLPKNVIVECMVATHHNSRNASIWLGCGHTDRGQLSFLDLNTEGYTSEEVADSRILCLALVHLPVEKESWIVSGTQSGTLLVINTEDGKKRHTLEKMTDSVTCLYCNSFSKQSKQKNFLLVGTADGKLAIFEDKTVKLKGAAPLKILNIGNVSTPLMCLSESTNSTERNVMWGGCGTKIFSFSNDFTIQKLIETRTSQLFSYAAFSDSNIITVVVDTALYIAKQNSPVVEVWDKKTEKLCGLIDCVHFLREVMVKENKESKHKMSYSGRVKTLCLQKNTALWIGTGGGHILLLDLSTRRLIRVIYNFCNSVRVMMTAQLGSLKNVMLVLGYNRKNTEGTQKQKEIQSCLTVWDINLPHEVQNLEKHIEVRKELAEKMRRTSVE
Assay [28] shares this target. As to the kind of experiment: Inhibition of wildtype GFP-tagged LRRK2 phosphorylation at Ser935 residue (unknown origin) transfected in HEK293 cells upto 3 uM incubated for 90 mins by immunoblot analysis. The class given is cell-based.
Assay [29] relates to Leucine-rich repeat serine/threonine-protein kinase 2 (Homo sapiens), Q5S007 [A2016T]. As to the kind of experiment: Inhibition of drug-resistant GFP-tagged LRRK2 A2016T mutant phosphorylation at Ser935 residue (unknown origin) transfected in HEK293 cells upto 3 uM incubated for 90 mins by immunoblot analysis. Type of assay: cell-based. The method in brief: as §1
Chain of Leucine-rich repeat serine/threonine-protein kinase 2 (Homo sapiens), Q5S007 [A2016T] (Q5S007 whole entry A2016T): as the sequence (Q5S007 whole entry) above, with A2016T counted along it

Active and inactive are the calls of the source. No cut-off for these calls is given here.

Chain of Dual specificity protein kinase CLK3 (Homo sapiens) (P49761 whole entry, looked up, the tested form may be a part): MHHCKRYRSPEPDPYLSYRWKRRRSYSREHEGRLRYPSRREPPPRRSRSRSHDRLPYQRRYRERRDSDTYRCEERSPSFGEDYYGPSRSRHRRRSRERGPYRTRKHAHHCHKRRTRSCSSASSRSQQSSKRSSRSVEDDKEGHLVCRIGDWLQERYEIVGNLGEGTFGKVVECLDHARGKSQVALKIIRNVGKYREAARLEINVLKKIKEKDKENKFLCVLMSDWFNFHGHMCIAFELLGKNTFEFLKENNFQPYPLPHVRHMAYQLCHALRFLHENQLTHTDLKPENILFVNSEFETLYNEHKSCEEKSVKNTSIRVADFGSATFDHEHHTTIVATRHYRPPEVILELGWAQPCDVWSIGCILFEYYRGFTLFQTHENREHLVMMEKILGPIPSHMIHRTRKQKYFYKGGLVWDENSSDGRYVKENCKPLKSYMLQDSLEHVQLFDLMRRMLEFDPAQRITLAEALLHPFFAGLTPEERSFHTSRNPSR
Chain of Activin receptor type-2B (Homo sapiens) (Q13705 whole entry, the tested form may be a part): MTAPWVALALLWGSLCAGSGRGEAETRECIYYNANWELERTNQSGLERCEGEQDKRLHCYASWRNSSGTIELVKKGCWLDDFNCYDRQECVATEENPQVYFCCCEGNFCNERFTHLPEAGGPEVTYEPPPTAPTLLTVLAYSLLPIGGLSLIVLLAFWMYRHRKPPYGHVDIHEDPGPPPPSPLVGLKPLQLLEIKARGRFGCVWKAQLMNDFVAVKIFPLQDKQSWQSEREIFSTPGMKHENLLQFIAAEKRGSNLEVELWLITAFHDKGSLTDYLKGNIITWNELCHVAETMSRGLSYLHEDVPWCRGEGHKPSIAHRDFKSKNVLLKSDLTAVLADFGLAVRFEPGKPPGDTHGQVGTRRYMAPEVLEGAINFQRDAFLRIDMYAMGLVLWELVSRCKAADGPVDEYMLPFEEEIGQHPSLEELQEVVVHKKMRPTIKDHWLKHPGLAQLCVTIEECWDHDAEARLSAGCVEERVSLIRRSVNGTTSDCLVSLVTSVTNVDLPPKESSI

Turning to `COc1cc(N2CCC(N3CCN(C)CC3)CC2)ccc1Nc1ncc2c(n1)N(C)c1ccccc1C(=O)N2C`, the inhibition amounted to 100% in assay [1]; 84% in assay [2]; 100% in assay [3]; 100% in assay [4]; 93% in [5]; 31% in assay [6]. In addition, the inhibition in assay [7] amounted to 100%; in [8] it was 95%; in assay [9] it was 17%; in [11], 100%; in assay [12] it was 100%; in assay [13] it was 100%. In addition, the inhibition is 100% in [14]; 100% in assay [15]; 62% in assay [16]; 74% in assay [17]; 90% in [18]; 100% in assay [19]. In addition, the inhibition in assay [20] was 100%; in [21], 100%; in assay [22], 81%; in assay [23] it was 92%. Moreover, the residual activity in assay [10] turned out to be 32%; in assay [24], 81%; in assay [25], 99%.
Take `CCOc1cc(C(=O)N2CCC(N3CCN(C)CC3)CC2)ccc1Nc1ncc2c(n1)N(C1CCCC1)c1ccccc1C(=O)N2C`: the inhibition result in assay [26], in [27], in assay [28] and in assay [29] was “inactive” each time.
